The text below walks through data of ChEMBL document CHEMBL4706530, “Synthesis, inhibitory activity and in silico docking of dual COX/5-LOX inhibitors with quinone and resorcinol core” (Eur J Med Chem, 2020).

Structures are written as SMILES. Calls of active or inactive are those of the source. The rule behind the calls is not given here. Bounds are passed on as bounds.

Experiment [1] concerns the target T1, Prostaglandin G/H synthase 1 (Ovis aries, UniProt P05979).
T1 sequence (P05979 whole entry): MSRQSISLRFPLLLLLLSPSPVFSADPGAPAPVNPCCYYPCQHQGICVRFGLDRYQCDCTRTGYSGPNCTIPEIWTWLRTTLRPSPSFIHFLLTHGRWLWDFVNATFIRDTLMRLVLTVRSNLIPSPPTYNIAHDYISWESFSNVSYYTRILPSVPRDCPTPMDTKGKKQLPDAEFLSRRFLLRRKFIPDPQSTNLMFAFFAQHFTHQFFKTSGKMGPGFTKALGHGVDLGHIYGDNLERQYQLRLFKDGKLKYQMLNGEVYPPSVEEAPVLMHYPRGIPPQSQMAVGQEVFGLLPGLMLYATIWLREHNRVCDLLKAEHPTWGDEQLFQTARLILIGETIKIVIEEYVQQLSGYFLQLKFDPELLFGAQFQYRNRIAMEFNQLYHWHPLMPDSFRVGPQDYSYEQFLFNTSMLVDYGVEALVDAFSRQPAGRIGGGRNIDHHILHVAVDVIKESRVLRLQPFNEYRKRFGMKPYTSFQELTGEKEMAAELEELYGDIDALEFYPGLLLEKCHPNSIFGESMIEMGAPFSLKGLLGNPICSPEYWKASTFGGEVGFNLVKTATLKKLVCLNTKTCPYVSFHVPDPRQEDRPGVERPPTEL
In words: Inhibition of ovine COX-1 assessed as reduction in PGE2 level using 10 uM arachidonic acid as substrate preincubated with enzyme for 5 mins followed by substrate addition and measured after 20 mins by ELISA. The procedure, abridged: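 Enzyme in 100 mM Tris pH 8.0 with 5 µM porcine hematin, 18 mM L-epinephrine and 50 µM Na2EDTA. Compound in DMSO (DMSO blank) 5 min at room temperature. Arachidonic acid (10 µM) added, 20 min at 37°C. Stopped with 10% formic acid, diluted 1:15, PGE2 measured by ELISA at 405 nm as % inhibition versus blank. At least three experiments in at least duplicate. Non-active below 50% inhibition at 20 µM.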

Experiment [2] addresses T1, Prostaglandin G/H synthase 1. In words: Competitive inhibition of ovine COX-1 assessed as reduction in PGE2 level using 1250 nM arachidonic acid as substrate preincubated with enzyme for 5 mins followed by substrate addition and measured after 20 mins by ELISA. The method, boiled down:
(§1)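 Substrate-dependence test. Enzyme in 100 mM Tris pH 8.0 with 5 µM porcine hematin, 18 mM L-epinephrine and 50 µM Na2EDTA. Compound in DMSO (DMSO blank) preincubated 5 min at room temperature. Arachidonic acid added to final 50, 250 or 1250 nM, then 20 min at 37°C. Stopped with 10% formic acid, diluted 1:15, PGE2 quantified by ELISA at 405 nm. Inhibition calculated versus blank at the same AA level.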

Experiment [3] has as its target T2, Prostaglandin G/H synthase 2 (Homo sapiens, UniProt P35354).
T2 sequence (P35354 whole entry): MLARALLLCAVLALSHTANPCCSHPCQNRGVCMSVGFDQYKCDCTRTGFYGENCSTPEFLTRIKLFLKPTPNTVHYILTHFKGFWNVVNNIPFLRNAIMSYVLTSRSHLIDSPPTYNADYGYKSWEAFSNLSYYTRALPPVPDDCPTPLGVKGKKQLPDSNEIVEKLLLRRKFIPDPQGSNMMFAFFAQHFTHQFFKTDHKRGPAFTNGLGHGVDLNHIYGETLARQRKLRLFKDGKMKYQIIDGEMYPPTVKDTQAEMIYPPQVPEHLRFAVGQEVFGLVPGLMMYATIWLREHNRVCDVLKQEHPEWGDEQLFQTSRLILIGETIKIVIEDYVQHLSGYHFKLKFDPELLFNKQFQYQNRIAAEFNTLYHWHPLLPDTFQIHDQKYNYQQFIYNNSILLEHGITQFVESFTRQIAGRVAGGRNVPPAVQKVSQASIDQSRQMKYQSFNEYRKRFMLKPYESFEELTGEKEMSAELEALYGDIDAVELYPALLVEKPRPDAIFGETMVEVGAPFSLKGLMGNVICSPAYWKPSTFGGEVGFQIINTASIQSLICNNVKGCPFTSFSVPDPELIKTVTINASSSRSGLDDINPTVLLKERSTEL
Kind of experiment: Inhibition of human recombinant COX-2 assessed as reduction in PGE2 level using 10 uM arachidonic acid as substrate preincubated with enzyme for 5 mins followed by substrate addition and measured after 20 mins by ELISA.

A short description of experiment [4]: Antioxidant activity assessed as radical scavenging activity at 400 uM measured after 30 mins by DPPH assay. In kind it is functional. The procedure, abridged: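 Test compounds in methanol, two-fold serial dilution to final 3.125–400 µM, incubated 30 min with DPPH in methanol (stated final […]) at room temperature in the dark. Absorbance read at 517 nm. Trolox and L-ascorbic acid served as positive references. Activity expressed as EC50.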

The target of experiment [5] is T1, Prostaglandin G/H synthase 1. Kind of experiment: Competitive inhibition of ovine COX-1 assessed as reduction in PGE2 level using 250 nM arachidonic acid as substrate preincubated with enzyme for 5 mins followed by substrate addition and measured after 20 mins by ELISA. The procedure, abridged:
as §1

In experiment [6] the target is T3, Polyunsaturated fatty acid 5-lipoxygenase (Homo sapiens, UniProt P09917).
T3 sequence (P09917 whole entry): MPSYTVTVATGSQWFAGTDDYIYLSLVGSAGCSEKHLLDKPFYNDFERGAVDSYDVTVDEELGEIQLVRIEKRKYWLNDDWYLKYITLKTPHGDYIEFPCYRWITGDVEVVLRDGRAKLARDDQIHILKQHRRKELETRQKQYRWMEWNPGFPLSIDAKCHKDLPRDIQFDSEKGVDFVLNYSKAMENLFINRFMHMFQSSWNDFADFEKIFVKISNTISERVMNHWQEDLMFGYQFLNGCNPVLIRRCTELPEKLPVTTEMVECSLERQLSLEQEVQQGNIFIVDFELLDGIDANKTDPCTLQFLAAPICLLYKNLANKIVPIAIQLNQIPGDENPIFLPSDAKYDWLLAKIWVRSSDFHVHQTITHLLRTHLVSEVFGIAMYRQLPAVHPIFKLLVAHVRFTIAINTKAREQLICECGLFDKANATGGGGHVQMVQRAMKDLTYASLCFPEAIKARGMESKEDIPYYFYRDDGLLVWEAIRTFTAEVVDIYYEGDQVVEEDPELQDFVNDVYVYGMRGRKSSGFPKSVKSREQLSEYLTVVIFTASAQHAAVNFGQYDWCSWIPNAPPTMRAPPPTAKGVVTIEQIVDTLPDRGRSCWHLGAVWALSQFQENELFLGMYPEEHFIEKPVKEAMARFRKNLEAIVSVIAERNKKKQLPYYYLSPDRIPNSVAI
In words: Inhibition of human recombinant 5-LOX assessed as reduction in LTB4 level using 5 to 80 uM arachidonic acid as substrate preincubated with enzyme for 10 mins followed by substrate addition and measured after 10 mins by ELISA. The method, boiled down: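 Human recombinant 5-LOX, 1 unit per reaction, in PBS pH 7.4 with 1 mM Na2EDTA and 200 µM ATP. Compound in DMSO preincubated 10 min at 4°C. CaCl2 added, then arachidonic acid at final 5, 20 or 80 µM, 10 min at 37°C. Stopped with 10% formic acid, diluted 1:15, LTB4 measured by ELISA. Inhibition calculated versus blank at the matching AA level.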

The target of experiment [7] is T1, Prostaglandin G/H synthase 1. Kind of experiment: Competitive inhibition of ovine COX-1 assessed as reduction in PGE2 level using 50 nM arachidonic acid as substrate preincubated with enzyme for 5 mins followed by substrate addition and measured after 20 mins by ELISA. The method, boiled down:
as §1

Experiment [8] concerns the target T3, Polyunsaturated fatty acid 5-lipoxygenase. In words: Inhibition of human recombinant 5-LOX assessed as reduction in LTB4 level using 800 uM arachidonic acid as substrate preincubated with enzyme for 10 mins followed by substrate addition and measured after 10 mins by ELISA. The method, boiled down: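 Human recombinant 5-LOX, 1 unit per reaction, in PBS pH 7.4 containing 1 mM Na2EDTA and 200 µM ATP. Compound in DMSO (DMSO blank) held 10 min at 4°C. CaCl2 added, reaction started with arachidonic acid (800 µM solution) for 10 min at 37°C. Formic acid stop, 1:15 dilution, LTB4 measured by ELISA as % inhibition versus blank. At least three experiments in at least duplicate.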

A short description of experiment [9]: Selectivity index, ratio of IC50 for ovine COX-1 to IC50 for human recombinant COX-2.

In the case of `CCCCCCCCCCCC1=CC(=O)C=C(OC)C1=O`, the IC50 in [1] was 1070 nM; in experiment [2], above 20000 nM; in [3] it was 570 nM; in experiment [5], 2770 nM; in [6], 710 nM; in experiment [7], 800 nM. For the same compound, the IC50 in [8] turned out to be 340 nM. In addition, the result in experiment [4] was inactive. In [9], the Ratio IC50 is 1.88.
